Reference: ChEMBL document CHEMBL3351653, “One-pot heterogeneous synthesis of Δ(3)-tetrahydrocannabinol analogues and xanthenes showing differential binding to CB(1) and CB(2) receptors” (Eur J Med Chem, 2014)

Assays:
Cannabinoid receptor 1 = Cannabinoid receptor 1 (Homo sapiens, UniProt P21554); assay: Displacement of [3H]CP55940 from human cannabinoid CB1 receptor expressed in CHO-K1 cells by liquid scintillation counting; assay type: cell-based
Cannabinoid receptor 2 [1] = biological target: T1, Cannabinoid receptor 2 (Homo sapiens, UniProt P34972); assay: Displacement of [3H]CP55940 from human cannabinoid CB2 receptor expressed in CHO-K1 cells by liquid scintillation counting; assay type: cell-based
Cannabinoid receptor 2 [2] = biological target: T1, Cannabinoid receptor 2; assay: Partial agonist activity at human cannabinoid CB2 receptor expressed in CHO-K1 cells assessed as [S35]GTPgammaS binding by scintillation counting relative to vehicle treated control; assay type: functional, cell-based
Procedure, shortened: (§1)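 CB2 membranes held on ice with […] and 0.1 nM [35S]-GTPγS in buffer with 0.5% fatty-acid-free BSA. Reaction started by adding compound, vehicle or CP55940. GF/B filtration, washing in ice-cold 50 mM Tris-HCl pH 7.4 with 0.1% BSA, then scintillation counting. Specific binding is signal minus the excess-GTPγS residual. Results given as % of vehicle control. Three independent experiments in triplicate.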

Cannabinoid receptor 2 [3] = biological target: T1, Cannabinoid receptor 2; assay: Partial agonist activity at human cannabinoid CB2 receptor expressed in CHO-K1 cells assessed as [S35]GTPgammaS binding by scintillation counting; assay type: functional, cell-based
Procedure, shortened: as §1, with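 “BSA.” for “BSA. Reaction started by adding compound, vehicle or CP55940.”, “residual.” for “residual. Results given as % of vehicle control.”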

T1 sequence (P34972 whole entry): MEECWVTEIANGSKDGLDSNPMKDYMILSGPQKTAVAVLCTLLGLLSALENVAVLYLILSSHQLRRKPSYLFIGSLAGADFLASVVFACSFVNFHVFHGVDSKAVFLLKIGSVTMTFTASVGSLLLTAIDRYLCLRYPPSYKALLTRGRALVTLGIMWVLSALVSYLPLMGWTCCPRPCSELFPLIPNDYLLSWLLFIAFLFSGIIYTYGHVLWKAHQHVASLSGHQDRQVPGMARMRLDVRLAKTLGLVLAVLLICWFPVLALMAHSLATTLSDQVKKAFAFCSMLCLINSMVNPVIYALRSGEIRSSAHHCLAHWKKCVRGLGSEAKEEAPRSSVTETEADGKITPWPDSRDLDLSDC
Sequence of Cannabinoid receptor 1 (P21554 whole entry): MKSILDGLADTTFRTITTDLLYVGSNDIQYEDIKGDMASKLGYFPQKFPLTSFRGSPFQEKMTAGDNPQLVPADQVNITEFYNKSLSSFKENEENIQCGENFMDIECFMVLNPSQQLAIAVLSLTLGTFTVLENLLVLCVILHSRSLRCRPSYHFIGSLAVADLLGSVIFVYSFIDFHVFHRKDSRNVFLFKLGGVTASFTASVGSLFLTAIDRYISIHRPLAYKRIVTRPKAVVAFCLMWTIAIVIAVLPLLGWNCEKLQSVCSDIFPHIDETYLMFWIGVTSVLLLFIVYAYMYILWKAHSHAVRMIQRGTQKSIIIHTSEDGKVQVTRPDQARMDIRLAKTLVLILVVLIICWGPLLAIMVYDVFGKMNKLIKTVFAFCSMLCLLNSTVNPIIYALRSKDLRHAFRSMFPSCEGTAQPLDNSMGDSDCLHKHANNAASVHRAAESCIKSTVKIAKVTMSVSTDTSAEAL

Compound	Ki (Cannabinoid receptor 1) [µM]	Ki (Cannabinoid receptor 2 [1]) [µM]	Emax (Cannabinoid receptor 2 [2]) [%]	EC50 (Cannabinoid receptor 2 [3]) [µM]
Cc1c(O)ccc2c1OC1=C(CC[C@@H](C)C1)C2(C)C	> 10	1	–	–
CCc1cc2c(cc1O)OC(C)(C)C1=C2C[C@H](C)CC1	> 10	> 10	–	–
CCCCCc1cc(O)c2c(c1)OC(C)(C)C1=C2C[C@@H](C)CC1	–	–	146	–
CCCCCc1cc(O)c2c(c1)OC1=C(CC[C@H](C)C1)C2(C)C	2.1	0.18	167	0.82
CCCCCc1cc(O)c2c(c1)OC1=C(CC[C@@H](C)C1)C2(C)C	1.1	0.47	152	0.93
CCc1cc2c(cc1O)OC1=C(CC[C@@H](C)C1)C2(C)C	> 10	0.51	–	–
C[C@@H]1CCC2=C(C1)Oc1cc(O)ccc1C2(C)C	> 10	4.2	–	–
Cc1cc(O)c2c(c1)OC(C)(C)C1=C2C[C@H](C)CC1	1	0.66	–	–
CCCCCc1cc(O)c2c(c1)OC(C)(C)C1=C2C[C@H](C)CC1	–	–	133	–
Cc1cc(O)c2c(c1)OC1=C(CC[C@@H](C)C1)C2(C)C	> 10	> 10	–	–
C[C@@H]1CCC2=C(C1)c1ccc(O)cc1OC2(C)C	> 10	> 10	–	–
Cc1c(O)ccc2c1OC(C)(C)C1=C2C[C@H](C)CC1	> 10	> 10	–	–
